In the library only some 1.4% were active in any assay of this set; here they are far more common.
PG9 Ab binder – binds the HIV-1 gp120 antibody PG9. AID 624416. inhibition, % at 6.7 µM. TR-FRET gp120-PG9 antibody binding. actives 0.43% (n = 360,000); in the data active = inhibition above about 8.5%
NR1D1 modulator – Rev-erb alpha (human) modulation; P20393; Rev-erbα–FITC-DNA binding, fluorescence polarization, 90 min; activity, % at 10 µM; actives 0.79% (n = 370,000);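 active = activity above about 14%, limit read from the data; passing the limit was not always enough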
NR2E3 ag-1 – activates human NR2E3 receptor; CHO-S Gal4-NCOR/VP16-NR2E3 two-hybrid, luciferase; inhibition of corepressor binding, % at 3.98 µM; actives 0.35% (n = 360,000); AID 602229;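 active = inhibition above the mean of all tested compounds plus 3 SD, cut at about 70% in these data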;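 note: higher means lower luciferase signal from less NR2E3 corepressor binding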
Target sequence (Q9Y5X4 whole entry, looked up, the tested form may be a part): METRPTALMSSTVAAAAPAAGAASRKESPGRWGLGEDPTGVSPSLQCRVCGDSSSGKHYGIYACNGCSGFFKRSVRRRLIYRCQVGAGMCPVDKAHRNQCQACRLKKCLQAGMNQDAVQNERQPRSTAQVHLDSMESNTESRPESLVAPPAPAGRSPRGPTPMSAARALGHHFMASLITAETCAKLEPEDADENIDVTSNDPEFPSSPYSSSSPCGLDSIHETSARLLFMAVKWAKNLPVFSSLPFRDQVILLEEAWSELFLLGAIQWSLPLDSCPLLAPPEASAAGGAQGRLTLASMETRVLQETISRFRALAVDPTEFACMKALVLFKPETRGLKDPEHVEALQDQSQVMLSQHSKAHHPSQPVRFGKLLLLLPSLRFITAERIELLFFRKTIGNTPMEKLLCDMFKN
NR2E3 ag-2 – agonists of human nuclear receptor NR2E3; GST-NR2E3/biotin-RetCOR TR-FRET, 1536-well; inhibition of corepressor binding, % at 4.78 µM; actives 0.12% (n = 320,000);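 active = percent inhibition above the cutoff of mean plus 3 SD of all tested compounds, set per screening campaign, cut at about 20% in these data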
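Material: NR2E3–RetCOR corepressor complex / Amount: 1.35 nM GST-NR2E3 / Medium: Tris pH 7.5 / Compound: single nominal compound dose of 4.8 µM / Incubation: 5 h at 4 °C / Technique: TR-FRET, Eu(K)-anti-GST donor, streptavidin-D2 acceptor, ex 340, em 617/671 nm / Read-out basis: percent loss of FRET ratio relative to control wells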
PG9 bind confirm – PG9 antibody binding, confirmed | shares compounds with PG9 Ab binder | actives 90% (n = 1,500) | TR-FRET PG9 antibody binding, biochemical | inhibition, % at 6.7 µM | AID 651571; in the data active = inhibition above about 9%
PGV04 Ab binding – PGV04 control antibody binding, counter-screen | shares compounds with PG9 Ab binder | TR-FRET PGV04 antibody-gp120 binding, biochemical | inhibition, % at 6.7 µM | actives 95% (n = 1,500); in the data active = inhibition above about 9.5%
PG9 bind DR – PG9 antibody binding, dose response; TR-FRET PG9 antibody-gp120 binding inhibition; AID 651848; shares compounds with PG9 Ab binder; 95 tested, under 10 active; IC50, µM; in the data active = IC50 below about 10 µM
PGV04 binding DR – binds control antibody PGV04 in PG9 counter-screen | actives 20% (n = 95) | IC50, µM | shares compounds with PG9 Ab binder | TR-FRET binding to control antibody PGV04
PG126 DR counter – counter-screen for PG9 binders: binding to control antibody PG126. shares compounds with PG9 Ab binder. TR-FRET binding to antibody PG126, counterscreen. IC50, µM. actives 20% (n = 95). AID 651939
Of the large screens only hits and unclear results are named; the others gave an inactive call (follow-up assays come after a bar, where shown). Cut-off read from the data, not from the text of the source, unless noted: active = IC50 below about 9 µM; inactive = the rest.

COc1ccc(C(=O)COC(=O)c2ccc(-n3cnnn3)cc2)c(OC)c1	PG9 Ab binder 24 | PG9 bind confirm 36 | PGV04 Ab binding 44
C=C(C)[C@H]1CC=C(C(=O)O)CC1	none (no result: PG9 Ab binder, NR2E3 ag-1, NR2E3 ag-2)
O=S1(=O)C=CCN1Cc1cn(Cc2ccc(F)cc2)nn1	none (no result: PG9 Ab binder, NR2E3 ag-1, NR2E3 ag-2)
O=C(CCNC(=O)c1ccc(Cl)cc1)Nc1ccc(Cl)cc1F	none
CNC(=O)c1ccc(NC(=O)C2CCN(c3ncnc4sc(C)c(C)c34)CC2)cc1	PG9 Ab binder 18 | PG9 bind confirm 14 | PGV04 Ab binding 18
CCCCCCCCNC(=O)C1CSCCS(=O)(=O)N1Cc1ccc(F)cc1 (stereo unspecified)	none (no result: PG9 Ab binder, NR2E3 ag-1, NR2E3 ag-2)
CCN(C(=O)CC(C)C)c1nnc(Cn2nnc3ccccc32)s1	none
O=C1COc2ccc(C(=O)COC(=O)c3ccc(F)cc3Cl)cc2N1	PG9 Ab binder 31.8 (no result: NR2E3 ag-2) | PG9 bind confirm 36.8 | PGV04 Ab binding 46.8
CCC(=O)O[C@@H]1CC(=O)O[C@H](C)C/C=C/C=C/[C@H](O)[C@H](C)C[C@H](CC=O)[C@H](O[C@@H]2O[C@H](C)[C@@H](O[C@H]3C[C@@](C)(O)[C@@H](OC(=O)CC)[C@H](C)O3)[C@H](N(C)C)[C@H]2O)[C@H]1OC	none (no result: PG9 Ab binder, NR2E3 ag-1, NR2E3 ag-2)
c1ccc(-c2nccc(-c3ccc(-n4cnc5ccccc54)cc3)n2)cc1	PG9 Ab binder 15 | PG9 bind confirm 19 | PGV04 Ab binding 14 | PG9 bind DR inactive | PGV04 binding DR inactive | PG126 DR counter inactive
CC(=O)c1ccc(NC(=O)CCc2nc3sc4c(c3c(=O)[nH]2)CCCC4)cc1	PG9 Ab binder 11 | PG9 bind confirm 23 | PGV04 Ab binding 33
COc1ccc2[nH]c3c(=S)nc[nH]c3c2c1	PG9 Ab binder 50 | PG9 bind confirm 26 | PGV04 Ab binding 26 | PG9 bind DR inactive | PGV04 binding DR inactive | PG126 DR counter inactive
Nn1c(SCC(=O)Nc2nccs2)nnc1-c1cc(-c2ccccc2)n[nH]1	none (no result: PG9 Ab binder, NR2E3 ag-1, NR2E3 ag-2)
CCOC(=O)c1[nH]c2ccc(OC)cc2c1NC(=S)N1CCN(c2ccccc2)CC1	PG9 Ab binder 11 | PG9 bind confirm inactive | PGV04 Ab binding 9.5
O=C(CCc1nc2sc3c(c2c(=O)[nH]1)CCCC3)NCCOc1ccccc1	PG9 Ab binder 24 | PG9 bind confirm 24 | PGV04 Ab binding 47
O=C(CCn1c(=S)[nH]c2cc3c(cc2c1=O)OCO3)NCc1ccccc1Cl	none
O=C(Nc1ccc2oc(-c3ccncc3)nc2c1)c1ccccc1F	PG9 Ab binder 23 | PG9 bind confirm 32 | PGV04 Ab binding 53
CCOc1cc(/C=C2\C(=O)NN(c3ccccc3)C2=O)cc([N+](=O)[O-])c1O	none
CC(C)Cn1c(SC(C)C(=O)Nc2ccc3c(c2)OCCO3)nc2ccccc2c1=O (stereo unspecified)	none (no result: NR2E3 ag-2)
CCc1ccccc1NC(=O)CSc1nc2cc(C(=O)NCC3CCCO3)ccc2c(=O)n1CC1CCCO1 (stereo unspecified)	none (no result: NR2E3 ag-2)
Cc1cc(C)c2c(=N)c3ccccc3n(CCCCCCCCn3c4ccccc4c(=N)c4c(C)cc(C)nc43)c2n1	PG9 Ab binder 9.7 (no result: NR2E3 ag-2) | PG9 bind confirm 28 | PGV04 Ab binding 33
CC(C)CCNC(=O)NC(=O)COC(=O)c1cc(S(=O)(=O)N2CCOCC2)ccc1N1CCCCC1	PG9 Ab binder 32 | PG9 bind confirm 28 | PGV04 Ab binding 46
O=C(C1CCCN1S(=O)(=O)c1ccc([N+](=O)[O-])cc1)N1CCN(c2ccccc2)CC1 (stereo unspecified)	none (no result: PG9 Ab binder, NR2E3 ag-1, NR2E3 ag-2)
CC(=O)c1cc(-c2cccc(C(C)C)c2)c(=O)n2c1CCC2	none (no result: PG9 Ab binder, NR2E3 ag-1, NR2E3 ag-2)
COc1cccc2cc(C(=O)C3=C(O)C(=O)N(CCN(C)C)C3c3ccc(Cl)cc3)oc12 (stereo unspecified)	PG9 Ab binder 14 | PG9 bind confirm 22 | PGV04 Ab binding 28
O=C(c1ccc(NS(=O)(=O)c2ccccc2)cc1)N1CCN(Cc2ccc3c(c2)OCO3)CC1	PG9 Ab binder 10.9 | PG9 bind confirm inactive | PGV04 Ab binding inactive
CCC(=O)c1ccc(OCC(=O)c2ccc3c(c2)NC(=O)CO3)cc1	PG9 Ab binder 16 | PG9 bind confirm 38 | PGV04 Ab binding 38 | PG9 bind DR inactive | PGV04 binding DR inactive | PG126 DR counter inactive
CCOC(=O)[C@@]12CCCC3=C1N(CCC3)C(=O)[C@H]2CC(=O)NCCc1ccccc1OC	none (no result: PG9 Ab binder, NR2E3 ag-1, NR2E3 ag-2)
